Measurements reported in ChEMBL document CHEMBL1134629, “Synthesis and biological evaluation of s-triazine substituted polyamines as potential new anti-trypanosomal drugs” (J Med Chem, 2001).

Experiments:
[1] = system: Trypanosoma brucei rhodesiense; experiment: Inhibitory activity against T.b. rhodesiense; type: functional, organism-based
[2] = species: Rattus norvegicus; experiment: Inhibitory activity against L-6 rat myoblast cells; type: functional, cell-based
Procedure, shortened: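 Noninfected rat L-6 skeletal myoblasts seeded at 2000 cells/well in RPMI 1640 with 10% FBS and 2 mM L-glutamine; serial drug dilutions as in the T. cruzi assay, 37 °C, 5% CO2; MIC determined microscopically after 4 days.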

[3] = Inhibitory activity against Trypanosoma cruzi; type: functional
Procedure, shortened: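 L-6 myoblasts (2000/well, RPMI 1640, 10% FBS, 2 mM L-glutamine) infected after 24 h with 5000 trypomastigotes of T. cruzi Tulahuen C2C4 carrying LacZ plus serial drug dilution; 4 days at 37 °C, 5% CO2. Intracellular amastigote growth read via CPRG/Nonidet colour at 540 nm after 2-4 h; IC50 from sigmoidal inhibition curve.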

[4] = target: T1, Adenosine transporter 1 (Trypanosoma brucei, UniProt Q9Y0I0); experiment: Ability to inhibit adenosine uptake by the P2 transporter in Trypanosoma brucei
T1 sequence (Q9Y0I0 whole entry): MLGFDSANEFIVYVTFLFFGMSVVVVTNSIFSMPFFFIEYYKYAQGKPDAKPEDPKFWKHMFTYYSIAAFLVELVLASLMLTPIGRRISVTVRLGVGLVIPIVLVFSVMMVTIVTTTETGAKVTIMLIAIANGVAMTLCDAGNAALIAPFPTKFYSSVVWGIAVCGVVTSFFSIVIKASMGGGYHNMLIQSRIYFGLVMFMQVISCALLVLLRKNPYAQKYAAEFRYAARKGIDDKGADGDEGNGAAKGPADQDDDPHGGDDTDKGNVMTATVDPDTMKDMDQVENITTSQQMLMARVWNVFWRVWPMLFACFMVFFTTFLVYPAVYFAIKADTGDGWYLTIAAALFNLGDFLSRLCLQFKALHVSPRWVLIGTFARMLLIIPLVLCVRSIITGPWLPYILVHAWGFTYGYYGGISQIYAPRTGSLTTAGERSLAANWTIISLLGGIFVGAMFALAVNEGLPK
Procedure, shortened: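 T. b. brucei 427 cells (100 µL at 2 × 10⁸/mL) added to buffer with radiolabeled adenosine, 1 mM inosine to block P1 uptake, and varying inhibitor concentrations; 10 s at room temperature, then spun through 1-bromododecane oil, pellet radioactivity counted by scintillation. Apparent Ki from competitive inhibition equation; duplicate experiments.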

[5] = system: Trypanosoma brucei brucei; experiment: Inhibitory activity against Trypanosoma brucei; type: functional, organism-based

SMILES	IC50 [1]	IC50 [2]	Ki [4]	IC50 [5]	IC50 [3]
CN(C)c1nc(N)nc(CN(CCCNCCCCCCCCCCCCNCCCN(Cc2nc(N)nc(N(C)C)n2)Cc2nc(N)nc(N(C)C)n2)Cc2nc(N)nc(N(C)C)n2)n1	0.44 µM	105 µM	4.6 µM	2 µM	> 77 µM
Nc1nc(N)nc(NCCCNCCCCNCCCNc2nc(N)nc(N)n2)n1	160 µM	353 µM	72 µM	> 100 µM	> 160 µM
CNc1nc(CN(CCCNCCCCCCCCCNCCCN(Cc2nc(NC)nc(NC)n2)Cc2nc(NC)nc(NC)n2)Cc2nc(NC)nc(NC)n2)nc(NC)n1	0.265 µM	177 µM	30 µM	0.1 µM	76.8 µM
Nc1nc(N)nc(NCCCNC2CCCCC2NCCCNc2nc(N)nc(N)n2)n1 (centres undefined)	> 152 µM	338 µM	55 µM	> 100 µM	> 152 µM
CNc1nc(NC)nc(NCCCNCCCCCCCCCCCCNCCCNc2nc(NC)nc(NC)n2)n1	2.3 µM	143 µM	3.2 µM	17 µM	18 µM
CNc1nc(NC)nc(NCCCNCCCCCCCCCNCCCNc2nc(NC)nc(NC)n2)n1	17 µM	289 µM	14 µM	4 µM	> 130 µM
Nc1nc(N)nc(CN(CCCNCCCCCCCCCCCCNCCCN(Cc2nc(N)nc(N)n2)Cc2nc(N)nc(N)n2)Cc2nc(N)nc(N)n2)n1	0.57 µM	188 µM	6.7 µM	21 µM	> 85 µM
CC(CNCCCNc1nc(N)nc(N)n1)NCCCNc1nc(N)nc(N)n1 (centres undefined)	> 163 µM	362 µM	163 µM	> 100 µM	> 163 µM
Nc1nc(N)nc(CN(CCCNCCCCCCCCCNCCCN(Cc2nc(N)nc(N)n2)Cc2nc(N)nc(N)n2)Cc2nc(N)nc(N)n2)n1	4.02 µM	220 µM	82 µM	32 µM	> 88 µM
Nc1nc(N)nc(NCCCNCCCCCCCCCNCCCNc2nc(N)nc(N)n2)n1	128 µM	–	19 µM	> 100 µM	> 140 µM
Nc1nc(N)nc(NCCCNC2CCC(NCCCNc3nc(N)nc(N)n3)CC2)n1 (centres undefined)	> 152 µM	338 µM	125 µM	> 100 µM	> 152 µM
CCCCCCCCCCCCCCCCCCNc1nc(NC)nc(NC)n1	14 µM	48.2 µM	–	–	12 µM
CN(C)c1nc(N)nc(CN(CCCNCCCCCCCCCNCCCN(Cc2nc(N)nc(N(C)C)n2)Cc2nc(N)nc(N(C)C)n2)Cc2nc(N)nc(N(C)C)n2)n1	0.265 µM	177 µM	17 µM	3 µM	54.8 µM
CNc1nc(CN(CCCNCCCCCCCCCCCCNCCCN(Cc2nc(NC)nc(NC)n2)Cc2nc(NC)nc(NC)n2)Cc2nc(NC)nc(NC)n2)nc(NC)n1	0.18 µM	76.6 µM	2.4 µM	2.9 µM	> 77 µM
CNc1nc(N)nc(NCCCNCCCCCCCCCNCCCNc2nc(N)nc(NC)n2)n1	16 µM	285 µM	0.75 µM	53 µM	> 135 µM
Nc1nc(N)nc(NCCCCCCCCCCCCNc2nc(N)nc(N)n2)n1	13 µM	239 µM	–	–	6 µM

More lines, main results first:

IC50 [1]	IC50 [2]	Ki [4]	IC50 [5]	SMILES	IC50 [3]
0.94 µM	135 µM	17 µM	84 µM	CNc1nc(NC)nc(NCCCNCCCCCCCCCNCCCN)n1	23 µM
0.81 µM	6.8 µM	2.5 µM	1.7 µM	CN(C)c1nc(NCCCNCCCCCCCCCCCCNCCCNc2nc(N(C)C)nc(N(C)C)n2)nc(N(C)C)n1	0.8 µM
1.1 µM	127 µM	0.41 µM	> 200 µM	CNc1nc(N)nc(NCCCNCCCCCCCCCCCCNCCCN)n1	> 154 µM
3.5 µM	50.9 µM	0.24 µM	> 100 µM	CN(C)c1nc(N)nc(NCCCNCCCCCCCCCCCCNCCCNc2nc(N)nc(N(C)C)n2)n1	9.7 µM
0.58 µM	57.7 µM	25 µM	20 µM	CNc1nc(NC)nc(NCCCNCCCCCCCCCCCCNCCCN)n1	31 µM
9.6 µM	274 µM	10 µM	40 µM	CN(C)c1nc(N)nc(NCCCNCCCCCCCCCNCCCNc2nc(N)nc(N(C)C)n2)n1	> 123 µM
1.2 µM	37.7 µM	29 µM	32 µM	CN(C)c1nc(NCCCNCCCCCCCCCNCCCNc2nc(N(C)C)nc(N(C)C)n2)nc(N(C)C)n1	16 µM
9.8 µM	–	0.135 µM	2 µM	CNc1nc(N)nc(NCCCNCCCCCCCCCCCCNCCCNc2nc(N)nc(NC)n2)n1	116 µM
1.3 µM	14.2 µM	0.6 µM	14.7 µM	CN(C)c1nc(NCCCNCCCCCCCCCCCCNCCCN)nc(N(C)C)n1	0.71 µM
0.94 µM	39.9 µM	1 µM	20 µM	CN(C)c1nc(N)nc(NCCCNCCCCCCCCCCCCNCCCN)n1	32 µM
16 µM	295 µM	0.5 µM	> 100 µM	Nc1nc(N)nc(NCCCNCCCCCCCCCCCCNCCCNc2nc(N)nc(N)n2)n1	> 13 µM
